Measurements taken from article PMC8463510 (Acta Pharmaceutica Sinica. B, 2021).
Values after ≈ are worked out from the molar mass of the structure shown.

Columns and labels:
[1] = Apparent solubility in vitro; format: physicochemical; conditions: thermodynamic from solid; for solubility at 2 h: 25 °C
[2] = Oral pharmacokinetics / bioavailability in rats; format: in vivo; conditions: male, Sprague-Dawley, rat, plasma, 4 mg/kg
In short: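 Male SD rats (250 ± 50 g), fasted 12 h with water, randomised to groups, n = 6. Test compound or its cyclodextrin/CD-MOF formulations were suspended in 0.5% CMC-Na and given orally at 4 mg/kg (as parent). Orbital blood was taken into heparin at 0–24 h, and plasma stored at −80 °C. Progesterone internal standard, acidified-acetonitrile precipitation, HPLC–MS/MS MRM positive ion (m/z 319.2 → 273.2). PK by […] analysis; mean ± SD.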

[3] = azilsartan loaded in CD-MOF; cited from earlier work
[4] = azilsartan loaded in CD-MOF, SD rats; cited from earlier work

| solubility at 2 h ([1]; pH 1, simulated gastric fluid) [µg/mL] | solubility at 2 h ([1]; pH 4.5, aqueous buffer) [µg/mL] | solubility at 2 h ([1]; pH 6.8, aqueous buffer) [µg/mL] | solubility ([1]; KOH solution, pH 11, aqueous buffer) [µg/mL] | solubility at 2 h ([1]; distilled water, water) [µg/mL] | AUC(0-t) [2] [ng·h/mL] | Cmax [2] [ng/mL] | Tmax [2] [h] | Structure (SMILES) | apparent solubility, times of the API [3] [times] | bioavailability, times that of API [4] [times] |
| --- | --- | --- | --- | --- | --- | --- | --- | --- | --- | --- |
| < 0.02 | < 0.02 | 20.1 (≈ 63 µM) | 240 (≈ 753 µM) | 0.13 (≈ 0.407 µM) | 590 | 61 ± 39 | 3.01 | C[C@@]12CC[C@@H]3[C@@](CC[C@H]4[C@@]3(C)CCC[C@@]4(C)C(=O)O)(CC1=O)C2 [STV, Isosteviol] | – | – |
| – | – | – | – | – | – | – | – | CCOc1nc2cccc(C(=O)O)c2n1Cc1ccc(-c2ccccc2-c2noc(=O)[nH]2)cc1 [azilsartan] | 340 | 9.7 |
